Test results taken from ChEMBL document CHEMBL3244248, “Substituted 3-amino-1,1-diaryl-2-propanols as potential antidepressant agents” (J Med Chem, 1979).
One block for each compound: values may come before it. Calls of active or inactive are those of the source. The rule behind the calls is not given here.

What was measured:
[1] = test system: Mus musculus; assay: Antidepressant activity against reserpine-induced hypothermia CFLP mouse model assessed as change in esophageal temperature at 10 mg/kg, po treated before 2 to 24 hrs of reserpine challenge; format: functional, organism-based; parameters: dose 10 mg/kg
Summary of the method: (§1)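 Male CFLP mice (18–23 g), two groups of five, received oral compound or vehicle 24, 18 and 2 h before iv reserpine base (1 mg/kg). Esophageal temperature was read before reserpine and at 2, 4 and 6 h. Test-minus-control mean differences at the three times were summed and corrected for the 0 h difference, giving Δ6 (°C).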

[2] = test system: Mus musculus; assay: Antidepressant activity against reserpine-induced hypothermia CFLP mouse model assessed as change in esophageal temperature at 30 mg/kg, po treated before 2 to 24 hrs of reserpine challenge; format: functional, organism-based; parameters: dose 30 mg/kg; summary of the method: as §1
[3] = Anticholinergic effect in sc dosed CFLP mouse assessed as inhibition of pilocarpine-induced salivation; format: organism-based; conditions: in vivo
Summary of the method: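 Male CFLP mice (18–23 g), groups of eight. Vehicle or drug was given sc 20 min before urethane anaesthesia (1.8 g/kg sc), and pilocarpine (2 mg/kg sc) followed 10 min later. Salivation areas on chromatography paper were measured by planimeter every 5 min for 35 min. Percentage change from control was regressed against log dose to give an ED50 with fiducial limits.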

[4] = test system: Ileum; assay: Anticholinergic effect in guinea pig ileum assessed as inhibition of acetylcholine-induced contraction; format: tissue-based; conditions: Cavia porcellus, read-out: pA2 (converted)
Summary of the method: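 Guinea pig ileum contracted by acetylcholine. ED50 values were generated from a dose–response fit, p = D^E/(D^E + K^E), and converted to pA2. pA2 is the negative log10 of the molar antagonist concentration that reduces the effect of two equal acetylcholine doses to that of a single dose.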

[5] = test system: Mus musculus; assay: Antidepressant activity against reserpine-induced hypothermia CFLP mouse model assessed as change in esophageal temperature at 1 mg/kg, po treated before 2 to 24 hrs of reserpine challenge; format: functional, organism-based; parameters: dose 1 mg/kg; summary of the method: as §1
[6] = species: Mus musculus; assay: Anticholinergic effect in CFLP mouse assessed as mydriasis; conditions: in vivo
[7] = test system: Mus musculus; assay: Antidepressant activity against reserpine-induced hypothermia CFLP mouse model assessed as change in esophageal temperature at 5 mg/kg, po treated before 2 to 24 hrs of reserpine challenge; format: functional, organism-based; parameters: dose 5 mg/kg; summary of the method: as §1
[8] = test system: Mus musculus; assay: Antidepressant activity against reserpine-induced hypothermia CFLP mouse model assessed as change in esophageal temperature at 6 mg/kg, po treated before 2 to 24 hrs of reserpine challenge; format: functional, organism-based; parameters: dose 6 mg/kg; summary of the method: as §1
[9] = test system: Mus musculus; assay: Antidepressant activity against reserpine-induced hypothermia CFLP mouse model assessed as change in esophageal temperature < 5 degC at 100 mg/kg, po treated before 2 to 24 hrs of reserpine challenge; format: functional, organism-based; parameters: dose 100 mg/kg; summary of the method: as §1
[10] = test system: Mus musculus; assay: Antidepressant activity against reserpine-induced hypothermia CFLP mouse model assessed as change in esophageal temperature at 100 mg/kg, po treated before 2 to 24 hrs of reserpine challenge; format: functional, organism-based; parameters: dose 100 mg/kg; summary of the method: as §1
[11] = test system: Mus musculus; assay: Antidepressant activity against reserpine-induced hypothermia CFLP mouse model assessed as change in esophageal temperature at 3 mg/kg, po treated before 2 to 24 hrs of reserpine challenge; format: functional, organism-based; parameters: dose 3 mg/kg; summary of the method: as §1
[12] = test system: Mus musculus; assay: Antidepressant activity against reserpine-induced hypothermia CFLP mouse model assessed as change in esophageal temperature < 5 degC at 30 mg/kg, po treated before 2 to 24 hrs of reserpine challenge
[13] = Inhibition of radiolabeled noradrenaline uptake in whole rat brain synaptosome; format: functional, tissue-based
[14] = Inhibition of radiolabeled 5-hydroxytryptamine uptake in whole rat brain synaptosome; format: functional, tissue-based
[15] = Inhibition of radiolabeled dopamine uptake in whole rat brain synaptosome; format: functional, tissue-based
[16] = test system: Brain; assay: In vivo inhibition of hydroxytryptamine-induced depletion of rat brain noradrenaline; format: functional
[17] = test system: Rattus norvegicus; assay: Toxicity in substantia nigra lesioned rat assessed as turning behaviour up to 50 mg/kg, po; format: organism-based; parameters: dose 50 mg/kg, route oral; conditions: in vivo
Summary of the method: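 Rats with a unilateral substantia nigra lesion, dosed orally at up to 50 mg/kg, and observed for turning.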

[18] = test system: Mus musculus; assay: Toxicity in mouse assessed as CNS stimulation up to 8 mg/kg, po; format: organism-based, Central nervous system; parameters: dose 8 mg/kg, route oral; conditions: in vivo
[19] = test system: Mus musculus; assay: Antidepressant activity against reserpine-induced hypothermia CFLP mouse model assessed as change in esophageal temperature at 60 mg/kg, po treated before 2 to 24 hrs of reserpine challenge; format: functional, organism-based; parameters: dose 60 mg/kg; summary of the method: as §1
[20] = test system: Mus musculus; assay: Antidepressant activity against reserpine-induced hypothermia CFLP mouse model assessed as change in esophageal temperature at 16 mg/kg, po treated before 2 to 24 hrs of reserpine challenge; format: functional, organism-based; parameters: dose 16 mg/kg; summary of the method: as §1
[21] = test system: Mus musculus; assay: Antidepressant activity against reserpine-induced hypothermia CFLP mouse model assessed as change in esophageal temperature at 4 mg/kg, po treated before 2 to 24 hrs of reserpine challenge; format: functional, organism-based; parameters: dose 4 mg/kg; summary of the method: as §1
[22] = test system: Mus musculus; assay: Antidepressant activity against reserpine-induced hypothermia CFLP mouse model assessed as change in esophageal temperature at 20 mg/kg, po treated before 2 to 24 hrs of reserpine challenge; format: functional, organism-based; parameters: dose 20 mg/kg; summary of the method: as §1

SMILES: CN(C)CC(OC(=O)c1ccccc1)C(c1ccccc1)c1cccc(Cl)c1 (stereo unspecified)
deltaT [1]: 5.2 °C

SMILES: CN(C)CC(O)C(O)(c1ccccc1)c1ccc(F)cc1 (stereo unspecified)
deltaT [1]: 7.5 °C

SMILES: CNCC(C)(O)C(c1ccccc1)c1ccccc1 (stereo unspecified)
deltaT [2]: 8.9 °C

SMILES: CN(Cc1ccccc1)CC(O)C(c1ccccc1)c1ccccc1 (stereo unspecified)
deltaT [1]: 6.1 °C

ED50 [3]: 24 mg/kg | ED50 [6]: 29 mg/kg
SMILES: CN(C)CC(O)C(c1ccccc1)c1ccccc1Cl.Cl (stereo unspecified)
Kb [4]: 6.31 µM | deltaT [5]: 6.6 °C

ED50 [3]: > 100 mg/kg | ED50 [6]: 26 mg/kg
SMILES: CN(C)CC(O)C(c1ccccc1)c1ccc(F)cc1 (stereo unspecified)
Kb [4]: 15.8 µM | deltaT [7]: 5.8 °C

ED50 [3]: 40 mg/kg | ED50 [6]: 144 mg/kg
SMILES: CNCC(O)C(c1ccccc1)c1ccccc1.Cl (stereo unspecified)
Kb [4]: 10 µM | deltaT [8]: 6.1 °C

SMILES: Cc1ccccc1C(c1ccccc1)C(O)CN(C)C (stereo unspecified)
deltaT [1]: 10.4 °C

SMILES: CN(C)CC(O)C(c1ccccc1)C1CCCCC1 (stereo in doubt; 39b)
Activity [9]: inactive

SMILES: OC(CN1CCOCC1)C(c1ccccc1)c1ccccc1 (stereo unspecified)
deltaT [10]: 11 °C

SMILES: CN(C)CC(O)C(c1ccc(F)cc1)c1ccc(F)cc1 (stereo unspecified)
deltaT [1]: 7.8 °C

ED50 [3]: 63 mg/kg | ED50 [6]: 26 mg/kg
SMILES: Br.CN(C)C[C@H](O)C(c1ccccc1)c1ccccc1
Kb [4]: 3.16 µM

SMILES: CN(C)CC(O)C(c1ccccc1)c1cc(Cl)cc(Cl)c1 (stereo unspecified)
deltaT [11]: 6.2 °C

ED50 [3]: 51 mg/kg | ED50 [6]: 46 mg/kg
SMILES: Br.CN(C)C[C@@H](O)C(c1ccccc1)c1ccccc1
Kb [4]: 7.94 µM

SMILES: CN(C)CC(O)C(CCc1ccccc1)c1ccccc1 (stereo unspecified)
deltaT [10]: 7.4 °C

SMILES: OC(CN1CCCCC1)C(c1ccccc1)c1ccccc1 (stereo unspecified)
deltaT [10]: 9.9 °C

ED50 [3]: 36 mg/kg | ED50 [6]: 53 mg/kg
SMILES: Br.CN(C)CC(O)C(c1ccccc1)c1ccccc1 (stereo unspecified)
Kb [4]: 6.31 µM | deltaT [7]: 5.3 °C

SMILES: CN(Cc1ccccc1)CC(O)C(c1ccccc1)c1ccc(F)cc1 (stereo unspecified)
deltaT [1]: 7.3 °C

SMILES: COC(c1ccccc1)(c1ccccc1)C(O)CN(C)C (stereo unspecified)
deltaT [10]: 6.9 °C

SMILES: CN(C)CC(O)C(Cc1ccccc1)c1ccccc1 (stereo unspecified)
deltaT [2]: 8.6 °C

SMILES: CNCC(O)C(c1ccccc1)c1ccc(C)cc1 (stereo unspecified)
deltaT [10]: 5.4 °C | Activity [12]: inactive

SMILES: CNCC(O)C(c1ccccc1)c1ccccc1Cl (stereo unspecified)
deltaT [7]: 8.6 °C

SMILES: CCN(CC)CC(O)C(c1ccccc1)c1ccccc1 (stereo unspecified)
deltaT [1]: 5 °C

SMILES: CC(O)(CN)C(c1ccccc1)c1ccccc1 (stereo unspecified)
Activity [9]: inactive

ED50 [3]: 33 mg/kg | IC50 [13]: 1.2 µM | IC50 [14]: 9.8 µM | IC50 [15]: 8.9 µM | ED50 [6]: 42 mg/kg
SMILES: CN(C)CC(O)C(c1ccccc1)c1cccc(Cl)c1.Cl (stereo unspecified)
Kb [4]: 15.8 µM | ED50 [16]: 30 mg/kg | Activity [17]: Non-toxic | Activity [18]: Toxic | deltaT [5]: 5.3 °C

SMILES: CN(C)CC(O)C(c1ccccc1)C1CCCCC1 (stereo in doubt; 39a)
Activity [9]: inactive

SMILES: COc1ccc(C(c2ccccc2)C(O)CN(C)C)cc1 (stereo unspecified)
deltaT [1]: 5.9 °C

SMILES: CN(C)CC(O)C(c1ccccc1)c1cccs1 (stereo unspecified)
deltaT [19]: 8.4 °C

ED50 [3]: > 100 mg/kg | ED50 [6]: 49 mg/kg
SMILES: CN(C)CC(O)C(c1ccccc1)c1cccc(Br)c1.Cl (stereo unspecified)
Activity [11]: inactive | Kb [4]: 7.94 µM | deltaT [7]: 12.4 °C

SMILES: Cc1ccc(C(c2ccccc2)C(O)CN(C)C)cc1 (stereo unspecified)
Activity [9]: inactive

SMILES: CN(C)CC(O)C(O)(c1ccccc1)c1ccccc1 (stereo unspecified)
deltaT [2]: 5.5 °C

SMILES: CN(C)CC(O)(c1ccccc1)C(c1ccccc1)c1ccccc1 (stereo unspecified)
Activity [12]: inactive

ED50 [3]: 43 mg/kg | ED50 [6]: 36 mg/kg
SMILES: CCN(C)CC(O)C(c1ccccc1)c1ccccc1.Cl (stereo unspecified)
Kb [4]: 50.1 µM | Activity [7]: inactive | deltaT [1]: 10.2 °C

ED50 [3]: 71 mg/kg | ED50 [6]: 40 mg/kg
SMILES: CN(C)CC(O)C(c1ccccc1)c1ccc(Cl)cc1.O=C(O)CCC(=O)O (stereo unspecified)
Kb [4]: 7.94 µM | deltaT [20]: 6.3 °C

SMILES: CC(=O)OC(CN(C)C)C(c1ccccc1)c1ccccc1 (stereo unspecified)
Activity [21]: inactive | deltaT [7]: 10.2 °C

ED50 [6]: 26 mg/kg
SMILES: CN(C)CC(O)C(c1ccccc1)c1cccc(C(F)(F)F)c1.Cl (stereo unspecified)
Kb [4]: 1.58 µM | deltaT [7]: 9 °C

SMILES: OC(CNCc1ccccc1)C(c1ccccc1)c1ccccc1 (stereo unspecified)
Activity [9]: inactive

SMILES: NCC(O)C(c1ccccc1)c1ccccc1 (stereo unspecified)
Activity [9]: inactive

SMILES: CN1CCN(CC(O)C(c2ccccc2)c2ccccc2)CC1 (stereo unspecified)
deltaT [2]: 6.3 °C

SMILES: CNCC(O)C(c1ccccc1)c1ccc(Cl)cc1 (stereo unspecified)
deltaT [1]: 8.8 °C

SMILES: CN(CCCO)CC(O)C(c1ccccc1)c1ccccc1 (stereo unspecified)
deltaT [2]: 12.4 °C

ED50 [3]: 3.3 mg/kg | ED50 [6]: 20 mg/kg
SMILES: CN(C)CCCN1c2ccccc2CCc2ccccc21 [IMIPRAMINE]
deltaT [22]: 6.8 °C | Kb [4]: 0.00126 µM

SMILES: CN(C)CC(O)C(c1ccccc1)c1ccc(Cl)c(Cl)c1 (stereo unspecified)
deltaT [1]: 7.2 °C
